Measurements taken from PMC10824272 (Biomedicine & pharmacotherapy = Biomedecine & …, 2023).
“And” between values parts separate entries of the source, which are not always exact repeats. Equal entries are not always repeated.

What was measured:
[1] = test system: SW620 cells; assay: Anoikis-induced apoptosis assay; type: cell-based; details: claudin-1 overexpressed SW620
[2] = test system: SW620 cells; assay: Transwell matrigel invasion assay; type: cell-based, human; details: PDS-0330 25μM; P < 0.0001 vs control and 20A
[3] = Solubility in aqueous buffers; type: physicochemical; details: dissolved in DMSO to 135 μM for MST
[4] = test system: normal IEC-6 cells; assay: Cell viability; type: cell-based; details: 72 hours
Summary of the method: (§1)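 Cells maintained in RPMI plus 10% FBS. Viability read with PrestoBlue reagent per kit protocol after 72 h exposure to test compound.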

[5] = test system: trypsinized human claudin-1; assay: Microscale thermophoresis; type: binding; details: 25 °C, at concentrations shown to bind wild-type claudin-1
Summary of the method: (§2)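 Microscale thermophoresis at 25 °C with 1 μM Cy3-labeled, detergent-purified claudin (human claudin-19, mouse claudin-4 or trypsinized human claudin-1) in HEPES pH 7.4/100 mM NaCl buffer. Test compound dissolved in DMSO and titrated from 135 μM to 4.1 nM. Affinity derived from duplicate acquisitions.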

[6] = target: T1, human claudin-1 (Homo sapiens, UniProt O95832); assay: Microscale thermophoresis; type: binding
T1 sequence (O95832 1-211): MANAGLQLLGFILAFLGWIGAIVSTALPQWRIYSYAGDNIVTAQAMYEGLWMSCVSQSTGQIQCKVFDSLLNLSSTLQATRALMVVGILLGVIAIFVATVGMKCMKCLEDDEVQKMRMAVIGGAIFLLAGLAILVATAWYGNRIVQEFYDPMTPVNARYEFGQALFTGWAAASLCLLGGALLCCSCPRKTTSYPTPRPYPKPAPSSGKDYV

[7] = test system: SW480^cld1 cells; assay: Cell viability; type: cell-based, human
Summary of the method: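 Claudin-1-overexpressing SW480cld1 and SW620 cells grown in RPMI with 10% FBS and exposed for 72 hours to a range of test compound concentrations. Viability measured by PrestoBlue reagent. EC50 calculated from the concentration–viability data.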

[8] = Plasma pharmacokinetics in mice; type: in vivo; details: for AUC(0-t) / CL/F / Cmax / Tmax / Vd/F / half-life / AUC(0-inf): both, mouse, plasma, 5 mg/kg; for AUC(0-inf): AUC0−∞, mice
Summary of the method: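 I-6 given as a single 1 mg/kg intravenous dose to C57BL6 mice (n=5), with serial blood sampling. PDS-0330 given at 5 mg/kg by oral gavage or IP, with ~100 μl blood drawn from the maxillary vein at 5, 15, 30 min and 1, 2, 4, 6, 8, 24 h. Plasma levels in ng/ml; non-compartmental parameters.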

[9] = test system: SW480^cld1 xenograft tumor; assay: Subcutaneous xenograft tumor study; type: in vivo, athymic nude mice
Summary of the method: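 Cells implanted subcutaneously in athymic nude mice, n = 5 per group, vehicle controls. For SW480cld1 with I-6, once-weekly dosing started 10 days after implantation, once tumors were palpable, for two weeks. Caliper volume over time, formula […]. Ki67 and cleaved PARP by IHC. Behavior and body weight monitored.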

[10] = target: T2, claudin-1/Src association (Homo sapiens, UniProt O95832); assay: Claudin-1 immunoprecipitation / Src immunoblot in SW620 cells; type: cell-based; details: 12.5μM and 25μM
T2 sequence (O95832 1-211): T1 sequence (O95832 1-211)

[11] = Drug toxicity in xenograft mice; type: in vivo
Summary of the method: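 Body weight recorded during treatment. BUN determined colorimetrically in plasma and kidney tissue lysate by kit protocol. Mice sacrificed at day 25; AST activity measured in plasma and liver homogenate, followed up to 60 min at regular intervals. n=5 mice/group, means ± SEM.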

[12] = target: T3, mouse claudin-4 (Mus musculus, UniProt O35054); assay: Microscale thermophoresis; type: binding; details: 25 °C, duplicate acquisitions
T3 sequence (O35054 1-210): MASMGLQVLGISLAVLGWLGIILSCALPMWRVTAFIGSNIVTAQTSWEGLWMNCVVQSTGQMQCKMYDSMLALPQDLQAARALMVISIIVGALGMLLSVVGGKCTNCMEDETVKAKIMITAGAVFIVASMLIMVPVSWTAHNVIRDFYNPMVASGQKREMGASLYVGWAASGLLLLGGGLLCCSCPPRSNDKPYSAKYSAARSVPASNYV
Summary of the method: as §2

[13] = test system: HCT116 cells; assay: Cell viability; type: cell-based, human; details: claudin-1 deficient HCT116 cells; 72 hours
Summary of the method: as §1

[14] = test system: SW480^cld1, SW620 and HCT116 cells; assay: Screening of I-6 analogs by anoikis; type: cell-based, human; details: Suppl Fig3
Summary of the method: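 Anoikis induced by plating cells on poly-HEMA-coated culture plates. Apoptosis quantified with a cell death detection ELISA. Parental lines were cultured in RPMI with 10% FBS. Claudin-1-overexpressing SW480 and claudin-1-knockdown SW620 derivatives were used.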

[15] = test system: HCT116 cells; assay: Anoikis-induced apoptosis assay; type: cell-based, human; details: claudin-1 deficient HCT116
[16] = target: T4, human claudin-19 (Homo sapiens, UniProt Q8N6F1); assay: Microscale thermophoresis; type: binding; details: 25 °C, duplicate acquisitions
T4 sequence (Q8N6F1 1-224): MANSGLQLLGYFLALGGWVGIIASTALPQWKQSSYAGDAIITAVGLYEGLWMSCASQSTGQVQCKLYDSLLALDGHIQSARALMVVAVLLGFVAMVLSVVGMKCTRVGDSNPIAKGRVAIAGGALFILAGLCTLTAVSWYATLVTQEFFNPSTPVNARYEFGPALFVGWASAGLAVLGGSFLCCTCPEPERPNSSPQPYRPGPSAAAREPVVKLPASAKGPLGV
Summary of the method: as §2

Q: With O=C(NC(=S)Nc1ccc(-c2nc3ccccc3o2)cc1)c1ccc2ccccc2c1 [PDS-0330, N-((4-(benzo[d]oxazol-2-yl)phenyl)carbamothioyl)-2-naphthamide] as the molecule, how does the resistance to anoikis [1] read?
A: The resistance to anoikis was “dramatically reduced the resistance to anoikis”.

Q: What about the cell invasion [2] of the same molecule?
A: The cell invasion was “significantly inhibited”.

Q: And the “solubility in aqueous buffers” value [3]?
A: Its value is “limited solubility”.

Q: What about the “effect on cell growth/survival” value [4] of the same molecule?
A: The value was “no effect”.

Q: And the “binding to trypsinized and labeled claudin-1” value [5]?
A: Its value is “no detectable binding”.

Q: And the Hill coefficient ([6]; 37°C)?
A: The Hill coefficient was ~ 5 and 4.5.

Q: And the Kd ([6]; binding affinity, 37°C, fit to Hill-Langmuir equation)?
A: Its Kd is 44.9 ± 5.6 µM.

Q: What about the Kd ([6]; equilibrium dissociation constant (Kd), Cy3-labeled human claudin-1, 25 °C, eight independent acquisitions) of the same molecule?
A: The Kd was 22.9 ± 3 µM.

Q: What about the “binding affinity to other claudin subtypes, fold lower than claudin-1” value ([6]; human claudin-19 and mouse claudin-4 vs human claudin-1) of the same molecule?
A: Its value is ~ 4 fold.

Q: And the EC50 ([7]; Homo sapiens, 72 h, read-out: EC50, cell viability)?
A: The EC50 was 8.4 µM.

Q: What about the “CI index, % cell survival in combination with 5-FU” value ([7]; PDS-0330 with 5-FU (5μM)) of the same molecule?
A: Its value is under 1.

Q: And the “mouse behavior or weight” value ([8]; 24 hours after a single PO and IP injection (5 mg/kg), data not shown)?
A: Its value is “no change”.

Q: And the AUC(0-t) ([8]; ip)?
A: Its AUC(0-t) is 422 ng·h/mL.

Q: What about the CL/F ([8]; ip) of the same molecule?
A: The CL/F was 245 mL/min/kg.

Q: And the Cmax ([8]; ip)?
A: The Cmax was 59.3 ng/mL.

Q: What about the Tmax ([8]; ip) of the same molecule?
A: The Tmax was 2.8 h.

Q: What about the Vd/F ([8]; ip) of the same molecule?
A: Its Vd/F is 126 L/kg.

Q: What about the half-life ([8]; ip) of the same molecule?
A: The half-life was 5.5 h.

Q: And the AUC(0-inf) ([8]; ip, PDS-0330 IP 5mg/kg)?
A: Its AUC(0-inf) is 442 ng·h/mL.

Q: What about the AUC(0-t) ([8]; po) of the same molecule?
A: The AUC(0-t) was 53.4 ng·h/mL.

Q: What about the CL/F ([8]; po) of the same molecule?
A: Its CL/F is 1190 mL/min/kg.

Q: And the Cmax ([8]; po)?
A: The Cmax was 30.8 ng/mL.

Q: And the Tmax ([8]; po)?
A: The Tmax was 0.4 h.

Q: And the Vd/F ([8]; po)?
A: Its Vd/F is 1100 L/kg.

Q: What about the half-life ([8]; po) of the same molecule?
A: The half-life was 14.5 h.

Q: And the AUC(0-inf) ([8]; po, PDS-0330 PO 5mg/kg)?
A: Its AUC(0-inf) is 86 ng·h/mL.

Q: What about the “apoptosis in tumors (cleaved PARP, BclxL, survivin)” value ([9]; PDS-0330 5mg/Kg and 10mg/Kg) of the same molecule?
A: The value was “increase in apoptosis”.

Q: And the “proliferation in tumors (Ki67)” value ([9]; PDS-0330 5mg/Kg and 10mg/Kg)?
A: Its value is “reduced proliferation”.

Q: And the “tumor volume and weight” value ([9]; PDS-0330 5mg/Kg and 10mg/Kg vs vehicle)?
A: The value was “significant reduction”.

Q: What about the “association of Src with claudin-1” value [10] of the same molecule?
A: Its value is “significantly interferes”.

Q: What about the “body weight among groups at the end of treatment” value ([11]; PDS-0330 5mg/Kg and 10mg/Kg, SW620 and SW480^cld1 implanted mice) of the same molecule?
A: Its value is “no statistically significant differences”.

Q: And the “urea nitrogen (BUN) level” value ([11]; kidney tissue and plasma of treated mice)?
A: Its value is “not affected”.

Q: And the “aspartate transaminase (AST) levels” value ([11]; plasma and liver homogenate, day 25)?
A: The value was “not affected”.

Q: What about the Kd [12] of the same molecule?
A: The Kd was 92.1 µM and ≥ 100 µM.

Q: And the “effect on cell growth/survival” value [13]?
A: Its value is “no effect”.

Q: And the “potency in inducing cell death among I-6 analogs” value [14]?
A: The value was “most potent”.

Q: What about the resistance to anoikis [15] of the same molecule?
A: Its resistance to anoikis is “not affecting”.

Q: What about the Kd [16] of the same molecule?
A: Its Kd is 157 µM and ≥ 100 µM.
